Data as given in ChEMBL document CHEMBL1765003, “Discovery of (1S,2R,3R)-2,3-dimethyl-2-phenyl-1-sulfamidocyclopropanecarboxylates: novel and highly selective aggrecanase inhibitors” (J Med Chem, 2011).

How the values were obtained:
[1] = biological target: T1, A disintegrin and metalloproteinase with thrombospondin motifs 4 (Homo sapiens, UniProt O75173); experiment: Inhibition of human recombinant aggrecanase 1 after 150 mins by fluorescence plate reader
T1 sequence (O75173 whole entry): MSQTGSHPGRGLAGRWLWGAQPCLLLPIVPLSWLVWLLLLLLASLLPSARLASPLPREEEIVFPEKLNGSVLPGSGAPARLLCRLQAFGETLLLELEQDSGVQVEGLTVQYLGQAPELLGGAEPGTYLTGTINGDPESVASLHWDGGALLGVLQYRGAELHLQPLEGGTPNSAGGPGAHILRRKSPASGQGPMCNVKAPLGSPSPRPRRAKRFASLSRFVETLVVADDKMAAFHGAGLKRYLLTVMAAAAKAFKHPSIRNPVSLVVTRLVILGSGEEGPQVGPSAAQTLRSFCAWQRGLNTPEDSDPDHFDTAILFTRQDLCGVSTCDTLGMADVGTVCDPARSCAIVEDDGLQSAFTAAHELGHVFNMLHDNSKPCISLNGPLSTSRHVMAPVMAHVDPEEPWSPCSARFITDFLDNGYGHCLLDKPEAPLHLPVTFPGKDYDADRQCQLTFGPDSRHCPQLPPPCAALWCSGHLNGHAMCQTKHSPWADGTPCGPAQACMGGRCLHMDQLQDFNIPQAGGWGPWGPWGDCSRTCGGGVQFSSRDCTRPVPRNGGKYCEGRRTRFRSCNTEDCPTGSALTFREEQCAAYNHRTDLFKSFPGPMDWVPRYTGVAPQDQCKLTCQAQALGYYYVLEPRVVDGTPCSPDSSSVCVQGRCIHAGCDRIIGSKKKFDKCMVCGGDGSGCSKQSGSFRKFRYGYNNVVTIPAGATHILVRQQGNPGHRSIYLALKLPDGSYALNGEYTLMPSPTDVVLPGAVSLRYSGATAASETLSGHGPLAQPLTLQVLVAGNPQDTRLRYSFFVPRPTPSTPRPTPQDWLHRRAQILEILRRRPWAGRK

[2] = biological target: Disintegrin and metalloproteinase domain-containing protein 17 (Homo sapiens, UniProt P78536); experiment: Inhibition of human recombinant TACE after 60 mins by fluorescence plate reader
Outline: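 rh-TACE at 80 ng/mL with 10 μM MCA-Pro-Leu-Ala-Gln-Ala-Val-Dpa-Arg-Ser-Ser-Ser-Arg-NH₂, in 100 mM Tris-HCl pH 7.5, 150 mM NaCl, 10 mM CaCl₂, 0.05% Brij-35. Inhibitor preincubated for 15 min at 25 °C. Fluorescence (ex 325/em 405 nm) read at 60 min. IC50 from three linear-range points; mean of ≥2.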

[3] = biological target: T2, A disintegrin and metalloproteinase with thrombospondin motifs 5 (Homo sapiens, UniProt Q9UNA0); experiment: Inhibition of human recombinant aggrecanase 2 after 150 mins by fluorescence plate reader
T2 sequence (Q9UNA0 whole entry): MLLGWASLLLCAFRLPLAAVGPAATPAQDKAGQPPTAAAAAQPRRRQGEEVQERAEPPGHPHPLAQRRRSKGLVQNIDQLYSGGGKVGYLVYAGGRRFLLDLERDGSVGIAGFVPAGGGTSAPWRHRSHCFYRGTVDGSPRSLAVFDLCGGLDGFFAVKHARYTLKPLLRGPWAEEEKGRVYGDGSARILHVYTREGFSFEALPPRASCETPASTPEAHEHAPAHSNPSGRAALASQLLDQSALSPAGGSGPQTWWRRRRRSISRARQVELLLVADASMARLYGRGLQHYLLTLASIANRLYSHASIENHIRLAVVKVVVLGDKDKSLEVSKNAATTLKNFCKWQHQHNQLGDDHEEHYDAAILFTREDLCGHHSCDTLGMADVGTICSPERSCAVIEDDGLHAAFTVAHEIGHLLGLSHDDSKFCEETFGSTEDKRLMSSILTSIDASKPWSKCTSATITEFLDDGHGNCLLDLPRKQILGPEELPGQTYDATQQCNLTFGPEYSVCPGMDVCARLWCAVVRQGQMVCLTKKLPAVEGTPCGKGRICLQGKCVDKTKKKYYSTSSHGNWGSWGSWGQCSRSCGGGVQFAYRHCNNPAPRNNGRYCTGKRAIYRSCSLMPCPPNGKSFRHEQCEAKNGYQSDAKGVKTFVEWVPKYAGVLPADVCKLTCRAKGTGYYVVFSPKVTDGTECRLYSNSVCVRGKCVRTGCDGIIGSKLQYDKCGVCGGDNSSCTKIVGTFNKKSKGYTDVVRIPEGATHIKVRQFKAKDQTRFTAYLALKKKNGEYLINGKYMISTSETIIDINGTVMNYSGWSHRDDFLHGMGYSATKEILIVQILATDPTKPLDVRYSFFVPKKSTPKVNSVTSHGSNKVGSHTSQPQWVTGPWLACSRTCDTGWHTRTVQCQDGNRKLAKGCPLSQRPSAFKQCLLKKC

Interstitial collagenase = biological target: T3, Interstitial collagenase (Homo sapiens, UniProt P03956); experiment: Inhibition of human recombinant MMP1 after 60 mins by fluorescence plate reader
T3 sequence (P03956 whole entry): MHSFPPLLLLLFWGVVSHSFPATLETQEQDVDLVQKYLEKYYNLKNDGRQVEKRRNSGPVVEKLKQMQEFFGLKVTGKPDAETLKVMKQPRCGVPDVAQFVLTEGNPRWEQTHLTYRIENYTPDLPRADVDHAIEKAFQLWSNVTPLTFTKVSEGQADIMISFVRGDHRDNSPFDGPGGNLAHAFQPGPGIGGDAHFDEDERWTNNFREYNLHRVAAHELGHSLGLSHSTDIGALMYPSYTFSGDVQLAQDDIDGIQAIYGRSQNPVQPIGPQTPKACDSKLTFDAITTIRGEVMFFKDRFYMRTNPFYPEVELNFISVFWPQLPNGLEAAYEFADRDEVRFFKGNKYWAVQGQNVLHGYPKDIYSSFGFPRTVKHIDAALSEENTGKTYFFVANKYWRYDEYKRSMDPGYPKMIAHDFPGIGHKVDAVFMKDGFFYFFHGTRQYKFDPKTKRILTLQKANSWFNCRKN
Outline: (§1)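 Recombinant human enzyme at 20 ng/mL with 10 μM MOCAc-Lys-Pro-Leu-Gly-Leu-A2pr(Dnp)-Ala-Arg-NH₂, in 100 mM Tris-HCl pH 7.5, 150 mM NaCl, 10 mM CaCl₂, 0.05% Brij-35. Enzyme pretreated with inhibitor for 15 min at 25 °C, then substrate added. Fluorescence (ex 325, em 405 nm) read at 60 min. IC50 taken from three points in the linear range; mean of ≥2 determinations.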

[4] = biological target: Matrix metalloproteinase-14 (Homo sapiens, UniProt P50281); experiment: Inhibition of human recombinant MMP14 after 60 mins by fluorescence plate reader; outline: as §1
Homo sapiens = organism: Homo sapiens; experiment: Selectivity ratio of IC50 for human recombinant MMP14 to IC50 for human recombinant aggrecanase 2

Chain of Disintegrin and metalloproteinase domain-containing protein 17 (P78536 whole entry, the tested form may be a part): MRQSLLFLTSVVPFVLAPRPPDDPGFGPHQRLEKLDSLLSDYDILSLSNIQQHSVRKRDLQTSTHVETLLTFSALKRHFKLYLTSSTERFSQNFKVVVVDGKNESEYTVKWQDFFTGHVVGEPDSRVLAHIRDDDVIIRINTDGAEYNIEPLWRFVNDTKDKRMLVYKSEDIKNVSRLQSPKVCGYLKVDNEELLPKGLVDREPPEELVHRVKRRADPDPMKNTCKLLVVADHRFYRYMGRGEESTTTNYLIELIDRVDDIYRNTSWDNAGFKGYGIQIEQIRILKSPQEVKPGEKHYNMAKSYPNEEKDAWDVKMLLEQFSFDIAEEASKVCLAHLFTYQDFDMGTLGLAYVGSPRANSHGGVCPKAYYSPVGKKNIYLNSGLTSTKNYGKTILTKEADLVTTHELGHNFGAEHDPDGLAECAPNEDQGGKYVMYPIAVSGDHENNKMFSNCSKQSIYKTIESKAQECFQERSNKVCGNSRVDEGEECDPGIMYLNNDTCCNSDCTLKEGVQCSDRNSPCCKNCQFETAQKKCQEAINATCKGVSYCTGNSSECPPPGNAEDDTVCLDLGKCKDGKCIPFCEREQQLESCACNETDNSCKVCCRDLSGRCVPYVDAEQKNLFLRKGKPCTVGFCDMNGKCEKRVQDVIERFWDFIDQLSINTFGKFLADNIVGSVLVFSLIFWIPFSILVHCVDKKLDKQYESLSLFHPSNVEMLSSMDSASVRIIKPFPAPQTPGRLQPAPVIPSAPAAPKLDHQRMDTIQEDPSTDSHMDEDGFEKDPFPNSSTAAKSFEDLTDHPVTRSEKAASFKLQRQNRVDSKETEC

| SMILES | IC50 [1] | IC50 [2] | IC50 [3] | IC50 (Interstitial collagenase) | IC50 [4] | Ratio IC50 (Homo sapiens) |
| --- | --- | --- | --- | --- | --- | --- |
| O=C(NO)[C@@H](NCC1CC1)[C@@H](Cc1cccc(O)c1)C(=O)N[C@H]1c2ccccc2C[C@H]1O | 3 nM | 430 nM | 12 nM | > 10000 nM | > 10000 nM | – |
| C[C@@H]1CN(S(=O)(=O)N[C@@]2(C(=O)O)[C@H](C)[C@@H]2c2ccccc2)CCN1c1cc(C(F)F)on1 | – | > 10000 nM | 27 nM | > 10000 nM | 5400 nM | 200 |
| C[C@@H]1[C@H](c2ccccc2)[C@]1(NS(=O)(=O)N1CCN(c2ccc(Cl)cc2)[C@@H](C)C1)C(=O)O | – | > 10000 nM | 47 nM | > 10000 nM | 2500 nM | 10 |
| C[C@@H]1CN(S(=O)(=O)N[C@@]2(C(=O)O)[C@H](C)[C@@H]2c2ccccc2)CCN1c1ccc(Cl)cc1 | – | > 10000 nM | 37 nM | > 10000 nM | 2100 nM | 10 |
| O=C(NO)c1nc2ccccc2c2c1CN(c1ccc(OCc3ccccc3)cc1)C2=O | 210 nM | – | 950 nM | – | – | – |
| CC(C)(NC(=O)[C@H](CCC(=O)O)NC(=O)c1ccc(-c2ccccc2)cc1)c1ccccc1 | 210 nM | – | 1100 nM | – | – | – |
| CC1(C)C[C@@H](O)CN(S(=O)(=O)c2ccc(OCc3ccc(Cl)cc3Cl)cc2)[C@H]1C(=O)NO | 1.1 nM | – | 1.4 nM | – | – | – |
